From ChEMBL document CHEMBL3526126, “Amide hydrolysis of a novel chemical series of microsomal prostaglandin E synthase-1 inhibitors induces kidney toxicity in the rat” (Drug Metab Dispos, 2013) come the findings set out here.

The test system of data set [1] is Rattus norvegicus. Nature of the data set: Drug metabolism in Wistar Hannover rat assessed as formation of benzene-1,2-disulfonamide metabolite M1 in plasma at 500 umol/kg, po qd administered for 7 days measured on day 7 by radio monitoring method. As to conditions: in vivo, 168 h. Type of data set: ADME, organism-based.
Data set [2] has as its system Rattus norvegicus. Nature of the data set: Drug level in Wistar Hannover rat treated with [14C]-AZ'7847 at 500 umol/kg, po qd administered for 7 days measured on day 7 by radio monitoring method. Format: ADME, organism-based. The following applies: in vivo, 168 h.
The subject of data set [3] is Hepatocyte. As to the kind of experiment: Drug level in Sprague-Dawley rat hepatocytes treated with AZ'7847 at 1 to 10 uM by LC-MS analysis. Type of data set: ADME, cell-based. In outline:
(§1)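 Metabolic profiling in rat hepatocytes at 1 × 10^6 cells/ml in William's medium, shaken gently at 37°C under 5% CO2. Substrate was tested at two concentrations (1 and 10). For radio detection, a 14C-labelled substrate was separated on an Atlantis T3 column (1 ml/min) with a 1:20 split to the MS and a flow scintillation monitor.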

Data set [4] concerns Hepatocyte. As to the kind of experiment: Drug level in Sprague-Dawley rat hepatocytes treated with AZ'7847 at 1 to 10 uM by radio monitoring method. Type of data set: ADME, cell-based. The method in brief:
as §1

Data set [5] is described as follows: AUC (0 to 24 hrs) in Sprague-Dawley rat at 435 umol/kg, po qd administered for 14 days measured on day 14. The following applies: plasma. The arrangement: dose 435 umol/kg, time < 24 hr, route oral. Type of data set: ADME, organism-based. In outline: (§2)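 Toxicity study 3: 5 female animals per dose group for TK. The compound was given as a solution in 15% (w/v) hydroxypropyl-β-cyclodextrin in 0.2 M meglumine, by oral gavage (10 ml/kg) once daily for 14 days. Blood was microsampled at 2, 4, 6, 7 and 24 h on day 1 and on the last dosing day. Parent only was measured, not M1.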

A short description of data set [6]: AUC (0 to 24 hrs) in Sprague-Dawley rat at 900 umol/kg, po qd administered for 14 days measured on day 14. The following applies: plasma. The arrangement: dose 900 umol/kg, time < 24 hr, route oral. Format: ADME, organism-based. In outline: as §2
Data set [7] in a line: AUC (0 to 24 hrs) in Sprague-Dawley rat at 10 umol/kg, po qd measured on day 1. As to conditions: plasma. The arrangement: dose 10 umol/kg, time < 24 hr, route oral. Type of data set: ADME, organism-based. The method in brief:
(§3)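 Single-dose PK in male Sprague-Dawley rats (n = 3). Plasma was profiled over time for parent and for the amide-hydrolysis metabolite M1, and AUC0–24 and Cmax were derived. The dosing protocol follows earlier work.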

In data set [8] the test system is Rattus norvegicus. Nature of the data set: Toxicity in Wistar Hannover rat kidney assessed as increase in plasma urea level at 435 to 900 umol/kg, po qd administered for 14 days measured on day 14. Format: organism-based. The following applies: in vivo, 336 h. The method in brief: (§4)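 Female Wistar Hannover rats (10 per group), about 8 weeks old, were dosed by oral gavage (10 ml/kg) once daily for 14 days. The compound was given as a solution in 15% (w/v) hydroxypropyl-β-cyclodextrin in 0.2 M meglumine. At the end of dosing, plasma (lithium heparin) was taken from the orbital plexus under isoflurane/oxygen anaesthesia for plasma chemistry.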

Data set [9] has as its system Rattus norvegicus. Nature of the data set: Toxicity in Wistar Hannover rat kidney assessed as change in plasma chemistry parameter at 435 umol/kg, po qd administered for 14 days measured on day 14. The following applies: in vivo, 336 h. Format: organism-based. The method in brief:
as §4

Data set [10] can be described thus: AUC (0 to 24 hrs) in Sprague-Dawley rat at 435 umol/kg, po qd measured on day 1. Type of data set: ADME, organism-based. Further details: dose 435 umol/kg, time < 24 hr, route oral. The following applies: plasma. The method in brief: as §2
Data set [11] is described as follows: Cmax in Sprague-Dawley rat at 10 umol/kg, po qd measured on day 1. Type of data set: ADME, organism-based. The arrangement: dose 10 umol/kg, route oral. The following applies: in vivo. The method in brief: as §3
Data set [12] can be described thus: Cmax in Sprague-Dawley rat at 900 umol/kg, po qd measured on day 1. Format: ADME, organism-based. The arrangement: dose 900 umol/kg, route oral. The following applies: in vivo. The method in brief:
as §2

Data set [13] concerns Rattus norvegicus. As to the kind of experiment: Toxicity in Wistar Hannover rat kidney assessed as increase in plasma creatinine level at 435 to 900 umol/kg, po qd administered for 14 days measured on day 14. Type of data set: organism-based. The following applies: in vivo, 336 h, in the assay text read “900 umol/kg” for “435 to 900 umol/kg”. In outline:
as §4

A short description of data set [14]: Cmax in Sprague-Dawley rat at 900 umol/kg, po qd administered for 14 days measured on day 14. Further details: dose 900 umol/kg, route oral. Format: ADME, organism-based. As to conditions: in vivo. The method in brief:
as §2

The nature of data set [15]: Cmax in Sprague-Dawley rat at 435 umol/kg, po qd administered for 14 days measured on day 14. Type of data set: ADME, organism-based. Further details: dose 435 umol/kg, route oral. The following applies: in vivo. The method in brief: as §2
In data set [16] the test system is Rattus norvegicus. As to the kind of experiment: Toxicity in Wistar Hannover rat kidney assessed as crystals in urine at 435 to 900 umol/kg, po qd administered for 14 days measured on day 14. Format: organism-based. The following applies: in vivo, 336 h.
Data set [17] can be described thus: AUC (0 to 24 hrs) in Sprague-Dawley rat at 900 umol/kg, po qd measured on day 1. Type of data set: ADME, organism-based. Further details: time < 24 hr, dose 900 umol/kg, route oral. As to conditions: plasma. In outline: as §2
Data set [18] can be described thus: Cmax in Sprague-Dawley rat at 435 umol/kg, po qd measured on day 1. The following applies: in vivo. Further details: dose 435 umol/kg, route oral. Type of data set: ADME, organism-based. In outline:
as §2

The nature of data set [19]: Drug metabolism in cryopreserved human hepatocytes assessed as amide hydrolysis at 1 to 10 uM by LC-MS analysis. Format: ADME, cell-based, Hepatocyte. In outline:
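Hepatocytes at 1 × 10^6 cells/ml in William's medium incubated at 37°C with gentle shaking under 5% CO2. Substrate was at […]. Metabolites were analysed by LC-MS.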

Turning to `NS(=O)(=O)c1ccccc1S(=O)(=O)N[14C](=O)c1ccc(C#Cc2ccccc2)cc1`, the Drug metabolism result in [1] is “metabolite_detected”.
For the compound `O=[14C](O)c1ccc(C#Cc2ccccc2)cc1`, the Drug metabolism entry in data set [2], in data set [3] and in data set [4] was “metabolite_detected” in each case.
For `Cc1cc(C(=O)NS(=O)(=O)c2ccccc2S(N)(=O)=O)ccc1C#CC1CCC1`, the figures for the AUC at 24 h in data set [5] and in data set [6] were 2520 µM·h and 5000 µM·h, respectively. For the same compound, the values for the exposure AUC(0-t) at 24 h in data set [7], in data set [10] and in data set [17] were 58 µM·h, 2220 µM·h and 5030 µM·h, respectively. Moreover, the Activity result in [8] was “Toxic”; in data set [9] it was “Non-toxic”; in data set [13], “Toxic”; in data set [16], “Toxic”. Besides, the Cmax (commonly the highest concentration seen after dosing) in data set [11] amounted to 11 µM; in data set [12] it was 540 µM; in data set [14], 480 µM; in [15], 415 µM; in data set [18], 375 µM. Besides, in data set [19], the Drug metabolism entry is “metabolite_not_detected”.
